Values after ≈ are worked out from the molar mass of the structure shown. Active and inactive are the calls of the source. The rule behind the calls is not given here.
Columns and labels:
[1] = test system: Bacillus subtilis; assay: Antibacterial activity against Bacillus subtilis at 25 ug/ml incubated for 24 hrs by agar well diffusion method; format: functional; conditions: for zone of inhibition at 25 µg/mL: read-out: DIZ
In short: (§1)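 Bacteria grown in nutrient broth at 37 °C for 24 h, then subcultured at room temperature. Compounds dissolved in DMSO at 5 mg mL⁻¹ and 5–20 µL added to 6 mm wells, giving 25, 50, 75, 100 µg per well. Gentamicin was the positive control and DMSO the negative control. Plates held at 37 °C for 24 h, then inhibition zone diameter (mm) measured. Values are means of three determinations.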

[2] = test system: Candida albicans; assay: Antifungal activity against Candida albicans at 25 ug/ml incubated for 48 hrs by agar well diffusion method; format: functional; conditions: read-out: DIZ
In short: (§2)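 Compounds dissolved in DMSO at 5 mg mL⁻¹ and 5–20 µL added to 6 mm wells, giving 25, 50, 75, 100 µg per well. Bavistin was the positive control and DMSO the negative control. Plates incubated at 28 °C for 48 h, then inhibition zone diameter (mm) measured. Values are means of three determinations.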

[3] = test system: Staphylococcus aureus; assay: Antibacterial activity against Staphylococcus aureus at 50 ug/ml incubated for 24 hrs by agar well diffusion method; format: functional; conditions: read-out: DIZ; in short: as §1
[4] = test system: Fusarium oxysporum; assay: Antifungal activity against Fusarium oxysporum at 25 ug/ml incubated for 48 hrs by agar well diffusion method; format: functional; conditions: read-out: DIZ; in short: as §2
[5] = test system: Klebsiella pneumoniae; assay: Antibacterial activity against Klebsiella pneumoniae at 100 ug/ml incubated for 24 hrs by agar well diffusion method; format: functional; conditions: read-out: DIZ; in short: as §1
[6] = test system: Aspergillus niger; assay: Antifungal activity against Aspergillus niger at 100 ug/ml incubated for 48 hrs by agar well diffusion method; format: functional; conditions: read-out: DIZ; in short: as §2
[7] = test system: Klebsiella pneumoniae; assay: Antibacterial activity against Klebsiella pneumoniae at 75 ug/ml incubated for 24 hrs by agar well diffusion method; format: functional; conditions: read-out: DIZ; in short: as §1
[8] = test system: Candida albicans; assay: Antifungal activity against Candida albicans at 75 ug/ml incubated for 48 hrs by agar well diffusion method; format: functional; conditions: read-out: DIZ; in short: as §2
[9] = test system: Erythrocyte; assay: Anti-inflammatory activity in human RBC assessed as inhibition of hypotonic solution-induced hemolysis after 10 mins by spectrophotometric method; format: functional, cell-based
In short: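 Human blood (heparinized) washed with 0.9% saline, packed cells made into a 40% v/v stock in isotonic phosphate buffer (154 mM NaCl, 10 mM sodium phosphate, pH 7.4). Stock RBC mixed with hypotonic buffer (50 mM NaCl, 10 mM phosphate, pH 7.4) plus sample at 20–100 µg mL⁻¹.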

[10] = test system: Aspergillus niger; assay: Antifungal activity against Aspergillus niger at 50 ug/ml incubated for 48 hrs by agar well diffusion method; format: functional; conditions: for zone of inhibition at 50 µg/mL: read-out: DIZ; in short: as §2
[11] = test system: Escherichia coli; assay: Antibacterial activity against Escherichia coli at 25 ug/ml incubated for 24 hrs by agar well diffusion method; format: functional; conditions: read-out: DIZ; in short: as §1
[12] = test system: Fusarium oxysporum; assay: Antifungal activity against Fusarium oxysporum at 100 ug/ml incubated for 48 hrs by agar well diffusion method; format: functional; conditions: read-out: DIZ; in short: as §2
[13] = test system: Bacillus subtilis; assay: Antibacterial activity against Bacillus subtilis at 50 ug/ml incubated for 24 hrs by agar well diffusion method; format: functional; conditions: for zone of inhibition at 50 µg/mL: read-out: DIZ; in short: as §1
[14] = test system: Aspergillus niger; assay: Antifungal activity against Aspergillus niger at 75 ug/ml incubated for 48 hrs by agar well diffusion method; format: functional; conditions: read-out: DIZ; in short: as §2
[15] = test system: Klebsiella pneumoniae; assay: Antibacterial activity against Klebsiella pneumoniae at 50 ug/ml incubated for 24 hrs by agar well diffusion method; format: functional; conditions: read-out: DIZ; in short: as §1
[16] = test system: Escherichia coli; assay: Antibacterial activity against Escherichia coli at 100 ug/ml incubated for 24 hrs by agar well diffusion method; format: functional; conditions: read-out: DIZ; in short: as §1
[17] = test system: Klebsiella pneumoniae; assay: Antibacterial activity against Klebsiella pneumoniae at 25 ug/ml incubated for 24 hrs by agar well diffusion method; format: functional; conditions: read-out: DIZ; in short: as §1
[18] = test system: Staphylococcus aureus; assay: Antibacterial activity against Staphylococcus aureus at 25 ug/ml incubated for 24 hrs by agar well diffusion method; format: functional; conditions: read-out: DIZ; in short: as §1
[19] = test system: Staphylococcus aureus; assay: Antibacterial activity against Staphylococcus aureus at 75 ug/ml incubated for 24 hrs by agar well diffusion method; format: functional; conditions: read-out: DIZ; in short: as §1
[20] = test system: Fusarium oxysporum; assay: Antifungal activity against Fusarium oxysporum at 75 ug/ml incubated for 48 hrs by agar well diffusion method; format: functional; conditions: read-out: DIZ; in short: as §2
[21] = test system: Escherichia coli; assay: Antibacterial activity against Escherichia coli at 50 ug/ml incubated for 24 hrs by agar well diffusion method; format: functional; conditions: read-out: DIZ; in short: as §1
[22] = test system: Candida albicans; assay: Antifungal activity against Candida albicans at 100 ug/ml incubated for 48 hrs by agar well diffusion method; format: functional; conditions: read-out: DIZ; in short: as §2
[23] = test system: Bacillus subtilis; assay: Antibacterial activity against Bacillus subtilis at 75 ug/ml incubated for 24 hrs by agar well diffusion method; format: functional; conditions: read-out: DIZ; in short: as §1
[24] = test system: Escherichia coli; assay: Antibacterial activity against Escherichia coli at 75 ug/ml incubated for 24 hrs by agar well diffusion method; format: functional; conditions: read-out: DIZ; in short: as §1
[25] = test system: Aspergillus niger; assay: Antifungal activity against Aspergillus niger at 25 ug/ml incubated for 48 hrs by agar well diffusion method; format: functional; conditions: for zone of inhibition at 25 µg/mL: read-out: DIZ; in short: as §2
[26] = test system: Bacillus subtilis; assay: Antibacterial activity against Bacillus subtilis at 100 ug/ml incubated for 24 hrs by agar well diffusion method; format: functional; conditions: read-out: DIZ; in short: as §1
[27] = test system: Staphylococcus aureus; assay: Antibacterial activity against Staphylococcus aureus at 100 ug/ml incubated for 24 hrs by agar well diffusion method; format: functional; conditions: read-out: DIZ; in short: as §1
[28] = test system: Candida albicans; assay: Antifungal activity against Candida albicans at 50 ug/ml incubated for 48 hrs by agar well diffusion method; format: functional; conditions: read-out: DIZ; in short: as §2
[29] = test system: Fusarium oxysporum; assay: Antifungal activity against Fusarium oxysporum at 50 ug/ml incubated for 48 hrs by agar well diffusion method; format: functional; conditions: read-out: DIZ; in short: as §2

SMILES | zone of inhibition at 25 µg/mL [2] [mm] | zone of inhibition at 50 µg/mL [3] [mm] | zone of inhibition at 25 µg/mL [4] [mm] | zone of inhibition at 100 µg/mL [5] [mm] | zone of inhibition at 100 µg/mL [6] [mm] | zone of inhibition at 75 µg/mL [7] [mm] | zone of inhibition at 75 µg/mL [8] [mm] | zone of inhibition at 100 µg/mL [12] [mm] | zone of inhibition at 75 µg/mL [14] [mm] | zone of inhibition at 50 µg/mL [15] [mm] | zone of inhibition at 25 µg/mL [17] [mm] | zone of inhibition at 25 µg/mL [18] [mm] | zone of inhibition at 75 µg/mL [19] [mm] | zone of inhibition at 75 µg/mL [20] [mm] | zone of inhibition at 100 µg/mL [22] [mm] | zone of inhibition at 75 µg/mL [23] [mm] | zone of inhibition at 100 µg/mL [26] [mm] | zone of inhibition at 100 µg/mL [27] [mm] | zone of inhibition at 50 µg/mL [28] [mm] | zone of inhibition at 50 µg/mL [29] [mm] | other results
Cl.NCC(=O)Oc1ccc2c(=O)c3ccccc3oc2c1 | 9 | 15 | 7 | 30 | 17 | 27 | 16 | 17 | 14 | 22 | 17 | 10 | 19 | 14 | 20 | 21 | 26 | 23 | 11 | 10 | zone of inhibition at 25 µg/mL [1]: 10 mm; IC50 [9]: 70 µg/mL; zone of inhibition at 50 µg/mL [10]: 10 mm; zone of inhibition at 25 µg/mL [11]: 12 mm; zone of inhibition at 50 µg/mL [13]: 15 mm; zone of inhibition at 100 µg/mL [16]: 24 mm; zone of inhibition at 50 µg/mL [21]: 17 mm; zone of inhibition at 75 µg/mL [24]: 21 mm; zone of inhibition at 25 µg/mL [25]: 7 mm
CSCC[C@H](NC(=O)OC(C)(C)C)C(=O)Oc1ccc2c(=O)c3ccccc3oc2c1 | 11 | 17 | 8 | 31 | 22 | 26 | 19 | 23 | 18 | 22 | 16 | 15 | 22 | 17 | 21 | 24 | 29 | 27 | 16 | 14 | zone of inhibition at 25 µg/mL [1]: 13 mm; IC50 [9]: 36 µg/mL (≈ 81.2 µM); zone of inhibition at 50 µg/mL [10]: 15 mm; zone of inhibition at 25 µg/mL [11]: 16 mm; zone of inhibition at 50 µg/mL [13]: 18 mm; zone of inhibition at 100 µg/mL [16]: 30 mm; zone of inhibition at 50 µg/mL [21]: 19 mm; zone of inhibition at 75 µg/mL [24]: 25 mm; zone of inhibition at 25 µg/mL [25]: 12 mm
N[C@@H](Cc1c[nH]c2ccccc12)C(=O)O [TRYPTOPHAN] | 5 | 9 | 4 | 17 | 14 | 13 | 13 | 11 | 11 | 10 | 6 | 6 | 13 | 9 | 16 | 12 | 15 | 19 | 9 | 7 | zone of inhibition at 25 µg/mL [1]: 4 mm; zone of inhibition at 50 µg/mL [10]: 7 mm; zone of inhibition at 25 µg/mL [11]: 6 mm; zone of inhibition at 50 µg/mL [13]: 8 mm; zone of inhibition at 100 µg/mL [16]: 17 mm; zone of inhibition at 50 µg/mL [21]: 9 mm; zone of inhibition at 75 µg/mL [24]: 14 mm; zone of inhibition at 25 µg/mL [25]: 4 mm
N[C@@H](Cc1ccc(O)cc1)C(=O)O [TYROSINE] | 4 | 8 | 3 | 15 | 11 | 11 | 13 | 14 | 7 | 7 | 4 | 4 | 12 | 12 | 15 | 9 | 12 | 17 | 8 | 7 | diameter of the inhibition zone (DIZ) [1]: inactive; diameter of the inhibition zone (DIZ) [10]: inactive; diameter of the inhibition zone (DIZ) [13]: inactive; diameter of the inhibition zone (DIZ) [25]: inactive

— ChEMBL document CHEMBL4261538, “Synthesis and molecular docking studies of xanthone attached amino acids as potential antimicrobial and anti-inflammatory agents” (Medchemcomm, 2017)
